Activity calls are given as the source filed them. The calls are words filed in the database; no cut-off is given here.
Legend:
A549 = experiment: Antiproliferative activity against human A549 cells after 72 hrs by MTT assay; format: functional, cell-based; settings: A549, 72 h
Summary of the method: (§1)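 Human tumour cells were exposed to the compound for 72 h, and growth was read by standard MTT assay. IC50 is the concentration giving 50% inhibition, taken as the average of three parallel experiments.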

SGC-7901 [1] = experiment: Antiproliferative activity against human SGC7901 cells after 72 hrs by MTT assay; format: functional, cell-based; settings: SGC-7901, 72 h; summary of the method: as §1
HT-1080 = experiment: Antiproliferative activity against human HT1080 cells after 72 hrs by MTT assay; format: functional, cell-based; settings: HT-1080, 72 h; summary of the method: as §1
L929 = experiment: Cytotoxicity against mouse L929 cells after 72 hrs by MTT assay; format: cell-based; settings: L929, 72 h
Sus scrofa [2] = species: Sus scrofa; experiment: Inhibition of porcine brain tubulin polymerization at 2.5 uM preincubated for 1 min followed by GTP addition measured at 1 min time interval for 90 mins by fluorescence assay
Summary of the method: (§2)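 Run with a commercial tubulin polymerization kit following the manufacturer's protocol. Tubulin was pre-incubated for 1 min with compound (2.5, 5, 10 or 20 µM) or DMSO vehicle, then GTP was added to start polymerization. Reactions were monitored at 37 °C.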

Tubulin (Homo sapiens) = Tubulin (Homo sapiens) (UniProt P68371+Q9H4B7+P0DPH7+P68366+Q13509+Q71U36+P04350+Q3ZCM7+P07437+P68363+Q9BQE3+Q6PEY2+Q13885+Q9BVA1+Q9BUF5); experiment: Inhibition of tubulin polymerization in human SGC7901 cells assessed as disruption of microtubule formation at 2 times antiproliferative IC50 after 24 hrs by DAPI staining based immunofluorescence microscopic method; format: cell-based
Summary of the method: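 SGC-7901 cells were treated for 24 h at 2-fold their antiproliferative IC50. Cells were stained with anti-α-tubulin-FITC antibody and then DAPI for DNA, and the microtubule network was examined by confocal microscopy.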

Sus scrofa [3] = species: Sus scrofa; experiment: Inhibition of porcine brain tubulin polymerization at 5 uM preincubated for 1 min followed by GTP addition measured at 1 min time interval for 90 mins by fluorescence assay; summary of the method: as §2
[4] = (§3) Inhibition of porcine brain tubulin polymerization preincubated for 1 min followed by GTP addition measured at 1 min time interval for 90 mins by fluorescence assay; parameters: species or system Sus scrofa; summary of the method: as §2
Sus scrofa [5] = species: Sus scrofa; experiment: as §3; summary of the method: as §2
SGC-7901 [6] = experiment: Cell cycle arrest in human SGC7901 cells assessed as accumulation at G2/M phase at 27 to 108 nM after 24 hrs by propidium iodide staining based flow cytometry (reference value: 15%); format: functional
SGC-7901 [7] = experiment: Cell cycle arrest in human SGC7901 cells assessed as accumulation at G2/M phase after 24 hrs by propidium iodide staining based flow cytometry; format: functional
Summary of the method: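 SGC-7901 cells were treated for 24 h with a vehicle control run in parallel. Cell-cycle phase distribution was obtained by flow cytometry, with G2/M accumulation as the read-out.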

SMILES	IC50 (A549) [µM]	IC50 (SGC-7901 [1]) [µM]	IC50 (HT-1080) [µM]	other results
COc1cc(C(=O)c2cnn(-c3ccccc3Br)c2N)cc(OC)c1OC	> 30	> 30	> 30	
COc1cc(C(=O)c2cnn(-c3ccc(F)cc3)c2)cc(OC)c1OC	14	6.5	2.8	
COc1cc(/C(=N\O)c2cnn(-c3ccc(C)cc3)c2)cc(OC)c1OC (mixture of isomers)	0.14	0.071	0.09	IC50 (L929): 96.2 µM
COc1cc(C(=O)c2csc(-c3ccccc3)n2)cc(OC)c1OC	0.032	0.023	0.027	inhibition (Sus scrofa [2]): Active; IC50 (L929): 21 µM; inhibition (Tubulin (Homo sapiens)): Active
COc1cc(C(=O)c2cnn(-c3ccccc3C)c2)cc(OC)c1OC	> 30	> 30	> 30	
CC(=O)O[C@H]1C(=O)[C@@]2(C)[C@H]([C@H](OC(=O)c3ccccc3)[C@]3(O)C[C@H](OC(=O)[C@H](O)[C@@H](NC(=O)c4ccccc4)c4ccccc4)C(C)=C1C3(C)C)[C@]1(OC(C)=O)CO[C@@H]1C[C@@H]2O				inhibition (Sus scrofa [3]): inactive
COc1cc(C(=O)c2cnn(-c3cccc(Cl)c3)c2N)cc(OC)c1OC	> 30	> 30	> 30	
COc1cc(C(=O)c2cnn(-c3ccc(Cl)cc3)c2)cc(OC)c1OC	> 30	> 30	> 30	
COc1cc(C(=O)c2cnn(-c3ccccc3Cl)c2N)cc(OC)c1OC	> 30	> 30	> 30	
COc1cc(C(=O)c2cnn(-c3ccc(C)cc3C)c2)cc(OC)c1OC	> 30	> 30	22.6	
COc1cc(C(=O)c2cnn(-c3ccc(C)cc3)c2)cc(OC)c1OC	0.11	0.054	0.16	IC50 [4]: 9.17 µM; inhibition (Sus scrofa [5]): Dose-dependent effect; IC50 (L929): 65.7 µM; Activity (SGC-7901 [6]): <=68%; inhibition (Tubulin (Homo sapiens)): Active; Activity (SGC-7901 [7]): Dose-dependent effect
CCc1ccc(-n2ncc(C(=O)c3cc(OC)c(OC)c(OC)c3)c2N)cc1	> 30	> 30	> 30	
COc1cc(C(=O)c2cnn(-c3ccccc3Br)c2)cc(OC)c1OC	> 30	> 30	> 30	
CCc1ccc(-n2cc(C(=O)c3cc(OC)c(OC)c(OC)c3)cn2)cc1	16.3	7.8	3.1	
COc1cc(C(=O)c2cnn(-c3ccc(C)cc3C)c2N)cc(OC)c1OC	> 30	> 30	> 30	
COc1cc(C(=O)c2cnn(-c3ccccc3)c2)cc(OC)c1OC	8.6	> 30	19.4	
COc1cc(C(=O)c2cnn(-c3ccccc3C)c2N)cc(OC)c1OC	> 30	> 30	> 30	
COc1cc(C(=O)c2cnn(-c3ccc(C(C)C)cc3)c2)cc(OC)c1OC	> 30	> 30	17	

SMILES	IC50 (A549) [µM]	IC50 (SGC-7901 [1]) [µM]	IC50 (HT-1080) [µM]	other results
COc1cc(C(=O)c2cnn(-c3ccc(F)cc3)c2N)cc(OC)c1OC	> 30	> 30	> 30	
COc1cc(C(=O)c2cnn(-c3ccccc3)c2N)cc(OC)c1OC	11.3	24.7	5	
COc1cc(C(=O)c2cnn(-c3cccc(Br)c3)c2N)cc(OC)c1OC	> 30	> 30	> 30	
COc1cc(C(=O)c2cnn(-c3cccc(Cl)c3C)c2N)cc(OC)c1OC	> 30	> 30	> 30	
COc1cc(C(=O)c2cnn(-c3ccc(C)cc3)c2N)cc(OC)c1OC	20.6	29.6	> 30	
COc1cc(C(=O)c2cnn(-c3cc(C)cc(C)c3)c2)cc(OC)c1OC	2.3	1.9	1.6	
COc1cc(C(=O)c2cnn(-c3ccc(C(C)C)cc3)c2N)cc(OC)c1OC	> 30	> 30	> 30	
COc1ccc(-n2ncc(C(=O)c3cc(OC)c(OC)c(OC)c3)c2N)cc1	> 30	> 30	> 30	
COc1cc(C(=O)c2cnn(-c3cc(C)ccc3C)c2)cc(OC)c1OC	2.6	3.7	12.9	
COc1cc(C(=O)c2cnn(-c3ccc(Cl)cc3)c2N)cc(OC)c1OC	> 30	> 30	> 30	
COc1cc(C(=O)c2cnn(-c3cccc(Br)c3)c2)cc(OC)c1OC	> 30	> 30	> 30	
COc1cc(C(=O)c2cnn(-c3cc(C)ccc3C)c2N)cc(OC)c1OC	> 30	> 30	> 30	
COc1cc(C(=O)c2cnn(-c3cc(C)cc(C)c3)c2N)cc(OC)c1OC	> 30	> 30	> 30	
COc1cc(C(=O)c2cnn(-c3ccccc3Cl)c2)cc(OC)c1OC	> 30	> 30	> 30	
COc1cc(C(=O)c2cnn(-c3cccc(Cl)c3C)c2)cc(OC)c1OC	> 30	> 30	> 30	
COc1cc(C(=O)c2cnn(-c3cccc(Cl)c3)c2)cc(OC)c1OC	20.4	16.7	3.7	
COc1ccc(-n2cc(C(=O)c3cc(OC)c(OC)c(OC)c3)cn2)cc1	18.7	17.9	> 30	
